The source made the active and inactive calls. The calls are words filed in the database; no cut-off is given here.
What was measured:
Homo sapiens = species on record: Homo sapiens; assay: Selectivity index, ratio of IC50 for recombinant human MAO-A to IC50 for recombinant human MAO-B
Summary of the method: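 Ratio of IC50s, each from a sigmoidal curve of initial kynuramine oxidation rate versus log inhibitor concentration. Curves used six concentrations within 0-100 µM, spanning at least three orders of magnitude. IC50s determined in triplicate.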

Acetylcholinesterase = Acetylcholinesterase (Electrophorus electricus, UniProt O42275); assay: Inhibition of Electrophorus electricus AChE using acetylthiocholine iodide as substrate measured after 15 mins by Ellman's method
[1] = target: Amyloid-beta precursor protein (Homo sapiens) (UniProt P05067); assay: Inhibition of self-induced aggregation of amyloid beta (1 to 42) (unknown origin) at 25 uM after 24 hrs by thioflavin T fluorescence-based fluorometric method relative to control
Summary of the method: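 Aβ1-42 pretreated in HFIP 24 h at room temperature, dried, redissolved in DMSO. Peptide (25 µM final) incubated with compound (25 µM final) in 50 mM phosphate pH 7.4 for 24 h at 37 °C. ThT (5 µM) added in 50 mM glycine-NaOH pH 8.5; fluorescence read at ex 446/em 490 nm. Inhibition = (1 − IFi/IFc)×100 after background subtraction, triplicate.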

Rattus norvegicus = species on record: Rattus norvegicus; assay: Inhibition of rat serum BuChE using butyrylthiocholine iodide as substrate measured at 50 uM after 15 mins by Ellman's method relative to control
Summary of the method: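 Rat serum (25%) as enzyme source; modified Ellman method in […] pH 7.4 with 1 mmol/L butyrylthiocholine iodide and 0.2% DTNB; 37 °C for 15 min, absorbance at 405 nm. Percent inhibition at 50 µM test compound, each concentration in triplicate.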

[2] = target: T1, Amine oxidase [flavin-containing] B (Homo sapiens, UniProt P27338); assay: Inhibition of recombinant human MAO-B using kynuramine as substrate after 30 mins by fluorescence assay
T1 sequence (P27338 whole entry): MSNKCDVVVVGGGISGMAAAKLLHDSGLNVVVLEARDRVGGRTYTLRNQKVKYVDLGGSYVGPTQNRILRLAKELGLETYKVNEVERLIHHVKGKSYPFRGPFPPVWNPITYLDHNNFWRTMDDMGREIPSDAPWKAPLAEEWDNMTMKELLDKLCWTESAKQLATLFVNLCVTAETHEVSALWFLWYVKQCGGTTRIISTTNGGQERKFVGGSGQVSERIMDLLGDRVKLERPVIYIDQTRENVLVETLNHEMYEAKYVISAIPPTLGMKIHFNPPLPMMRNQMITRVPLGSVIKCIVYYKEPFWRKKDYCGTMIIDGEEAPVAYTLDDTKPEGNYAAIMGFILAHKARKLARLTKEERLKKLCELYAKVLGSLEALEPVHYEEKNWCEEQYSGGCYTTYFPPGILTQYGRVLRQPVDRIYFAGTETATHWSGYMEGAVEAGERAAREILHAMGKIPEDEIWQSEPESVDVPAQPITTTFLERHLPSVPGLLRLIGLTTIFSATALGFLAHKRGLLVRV

[3] = Antioxidant activity assessed as trolox equivalents of AAPH radical scavenging activity at 5 uM preincubated for 15 mins followed by AAPH addition measured every min for 90 mins by ORAC-FL assay; format: functional
Summary of the method: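 ORAC-FL in 75 mM phosphate buffer pH 7.4, 200 µL final. Sample plus fluorescein (150 nM final) pre-incubated 15 min at 37 °C, then AAPH added (12 mM final). Fluorescence read every minute for 90 min, ex 485/em 535 nm, normalized to FL+AAPH blank. Trolox standard 1-8 µM final; values given as µM Trolox equivalent per µM compound. Duplicate wells, at least three independent assays.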

[4] = target: T2, Amine oxidase [flavin-containing] A (Homo sapiens, UniProt P21397); assay: Inhibition of recombinant human MAO-A using kynuramine as substrate after 30 mins by fluorescence assay
T2 sequence (P21397 whole entry): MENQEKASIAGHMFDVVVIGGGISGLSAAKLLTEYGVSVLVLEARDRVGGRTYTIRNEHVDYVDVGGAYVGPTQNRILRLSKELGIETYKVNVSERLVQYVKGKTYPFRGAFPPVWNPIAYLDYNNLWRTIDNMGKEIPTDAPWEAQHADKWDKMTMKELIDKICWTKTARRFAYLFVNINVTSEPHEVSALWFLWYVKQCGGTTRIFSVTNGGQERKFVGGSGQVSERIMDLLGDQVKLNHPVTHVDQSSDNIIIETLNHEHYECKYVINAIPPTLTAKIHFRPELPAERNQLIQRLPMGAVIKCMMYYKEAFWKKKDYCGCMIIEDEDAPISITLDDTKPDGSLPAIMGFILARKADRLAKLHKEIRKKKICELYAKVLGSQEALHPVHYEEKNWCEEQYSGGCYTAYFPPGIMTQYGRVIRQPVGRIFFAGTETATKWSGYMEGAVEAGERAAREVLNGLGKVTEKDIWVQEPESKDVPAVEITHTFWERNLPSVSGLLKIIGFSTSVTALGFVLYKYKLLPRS

[5] = target: T1, Amine oxidase [flavin-containing] B; assay: Inhibition of recombinant human MAO-B at 10 uM using kynuramine as substrate after 30 mins by fluorescence assay relative to control; settings: 0.5 h
Summary of the method: (§1)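 Recombinant human MAO-A or MAO-B, kynuramine substrate (45 µM for MAO-A, 30 µM for MAO-B), in 100 mM potassium phosphate pH 7.40 with 20.2 mM KCl and under 4% DMSO. Enzyme (7.5 µg/mL) starts the reaction; 30 min at 37 °C. Stopped with NaOH plus water, centrifuged, supernatant fluorescence read at ex 310/em 400 nm. Percent inhibition at 10 µM.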

[6] = Effective permeability of the compound at 100 ug/ml after 18 hrs by PAMPA-BBB assay
[7] = target: T2, Amine oxidase [flavin-containing] A; assay: Inhibition of recombinant human MAO-A at 10 uM using kynuramine as substrate after 30 mins by fluorescence assay relative to control; settings: 0.5 h; summary of the method: as §1
[8] = Inhibition of rat serum BuChE using butyrylthiocholine iodide as substrate measured after 15 mins by Ellman's method
[9] = target: Acetylcholinesterase (Electrophorus electricus) (UniProt O42275); assay: Mixed type inhibition of Electrophorus electricus AChE at 0.1 to 0.5 uM using varying levels of acetylthiocholine iodide as substrate incubated for 15 mins followed by substrate addition by Lineweaver-Burk plot analysis
Chain of Acetylcholinesterase (Electrophorus electricus) (O42275 24-633 limits assumed): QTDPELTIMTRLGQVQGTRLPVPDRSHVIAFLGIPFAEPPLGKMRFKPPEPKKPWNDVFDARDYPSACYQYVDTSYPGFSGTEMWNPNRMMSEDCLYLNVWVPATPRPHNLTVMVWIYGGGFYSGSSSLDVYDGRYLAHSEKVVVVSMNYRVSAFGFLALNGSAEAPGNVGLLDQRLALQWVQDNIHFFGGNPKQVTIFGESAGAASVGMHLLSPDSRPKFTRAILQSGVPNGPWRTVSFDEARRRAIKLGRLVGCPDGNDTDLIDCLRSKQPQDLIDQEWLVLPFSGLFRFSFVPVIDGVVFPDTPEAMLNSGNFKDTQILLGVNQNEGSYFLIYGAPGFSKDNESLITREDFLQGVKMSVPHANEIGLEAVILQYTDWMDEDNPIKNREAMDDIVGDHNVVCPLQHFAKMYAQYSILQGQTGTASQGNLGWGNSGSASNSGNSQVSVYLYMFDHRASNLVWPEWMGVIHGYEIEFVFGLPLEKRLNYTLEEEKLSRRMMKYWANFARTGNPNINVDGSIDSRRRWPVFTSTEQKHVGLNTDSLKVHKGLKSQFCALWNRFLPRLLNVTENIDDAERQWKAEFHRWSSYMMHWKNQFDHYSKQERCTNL

Chain of Amyloid-beta precursor protein (Homo sapiens) (P05067 whole entry): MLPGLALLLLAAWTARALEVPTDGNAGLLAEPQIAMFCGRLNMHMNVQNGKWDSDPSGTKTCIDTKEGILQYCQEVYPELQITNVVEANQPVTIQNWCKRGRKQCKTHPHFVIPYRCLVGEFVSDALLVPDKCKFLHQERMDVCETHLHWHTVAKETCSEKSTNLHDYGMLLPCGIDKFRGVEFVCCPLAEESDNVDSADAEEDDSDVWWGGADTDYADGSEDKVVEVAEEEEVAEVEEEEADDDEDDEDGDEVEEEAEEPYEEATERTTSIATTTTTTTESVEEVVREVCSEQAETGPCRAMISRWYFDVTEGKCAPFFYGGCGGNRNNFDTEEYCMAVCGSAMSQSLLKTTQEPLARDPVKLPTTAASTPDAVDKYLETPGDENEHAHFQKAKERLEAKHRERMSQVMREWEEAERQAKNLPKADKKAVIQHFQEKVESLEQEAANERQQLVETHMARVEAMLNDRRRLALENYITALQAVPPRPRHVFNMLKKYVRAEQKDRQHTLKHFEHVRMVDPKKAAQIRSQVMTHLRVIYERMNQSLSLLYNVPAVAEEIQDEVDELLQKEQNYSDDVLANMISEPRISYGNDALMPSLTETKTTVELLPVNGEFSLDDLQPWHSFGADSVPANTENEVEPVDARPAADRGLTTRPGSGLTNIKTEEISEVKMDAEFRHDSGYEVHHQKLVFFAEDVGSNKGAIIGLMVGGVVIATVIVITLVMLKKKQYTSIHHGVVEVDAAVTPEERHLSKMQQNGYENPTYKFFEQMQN
Chain of Acetylcholinesterase (O42275 whole entry): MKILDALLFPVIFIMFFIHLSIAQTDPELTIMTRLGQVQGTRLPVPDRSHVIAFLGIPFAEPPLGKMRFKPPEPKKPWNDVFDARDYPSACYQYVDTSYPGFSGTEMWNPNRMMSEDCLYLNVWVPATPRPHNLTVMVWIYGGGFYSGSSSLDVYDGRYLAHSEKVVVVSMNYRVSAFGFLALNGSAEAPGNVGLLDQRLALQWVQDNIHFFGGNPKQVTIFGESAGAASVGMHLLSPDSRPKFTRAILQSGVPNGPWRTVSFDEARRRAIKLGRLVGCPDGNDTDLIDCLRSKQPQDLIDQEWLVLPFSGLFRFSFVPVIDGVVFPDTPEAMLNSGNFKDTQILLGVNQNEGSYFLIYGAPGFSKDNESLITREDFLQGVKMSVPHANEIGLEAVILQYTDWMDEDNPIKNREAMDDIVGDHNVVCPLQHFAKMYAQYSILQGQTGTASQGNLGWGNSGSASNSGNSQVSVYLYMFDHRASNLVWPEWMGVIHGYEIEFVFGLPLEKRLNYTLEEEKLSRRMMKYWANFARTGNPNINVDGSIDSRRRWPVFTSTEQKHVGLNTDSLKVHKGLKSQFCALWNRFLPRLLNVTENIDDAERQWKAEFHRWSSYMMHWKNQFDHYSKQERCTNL

Structure (SMILES) | Ratio IC50 (Homo sapiens) | IC50 (Acetylcholinesterase) [µM] | inhibition [1] [%] | inhibition (Rattus norvegicus) [%] | IC50 [2] [µM] | Activity [3] [equiv] | IC50 [4] [µM] | inhibition at 10 µM [5] [%] | Papp at 18 h, 100 ug/ml [6] [×10⁻⁶ cm/s] | inhibition at 10 µM [7] [%] | IC50 [8] [µM] | inhibition [9]
CCN(CCCCn1sc2cc(OC)c(OC)cc2c1=O)Cc1ccccc1 | 0.99 | 0.8 | 9.4 | 21.8 | 20.1 | 0.53 | 19.9 | – | – | – | – | –
CCN(CCCCn1sc2cc(OC)c(OC)cc2c1=O)Cc1ccccc1N(C)C | – | 7.1 | 11.7 | 32.6 | – | 0.34 | 9.9 | 46.5 | – | – | – | –
COc1ccccc1CN(C)CCCCn1sc2cc(OC)c(OC)cc2c1=O | 0.37 | 5.9 | 11.7 | 25.5 | 19.2 | 0.39 | 7.1 | – | – | – | – | –
CCN(CCCCCCn1sc2cc(OC)c(OC)cc2c1=O)Cc1ccccc1N(C)C | 0.17 | 0.56 | 31.2 | 46.8 | 19.6 | 0.35 | 3.4 | – | – | – | – | –
CCN(CCCn1sc2cc(OC)c(OC)cc2c1=O)Cc1ccccc1 | – | 6.65 | 19.6 | 12.3 | – | 0.84 | 9.9 | 46.3 | – | – | – | –
CCN(CCCCCCn1sc2cc(OC)c(OC)cc2c1=O)Cc1ccccc1OC | – | 0.46 | 48 | 46.9 | – | 0.28 | 7.9 | 43.8 | 4.32 | – | – | –
CCN(CCCn1sc2cc(OC)c(OC)cc2c1=O)Cc1ccccc1N(C)C | – | 9.7 | 19.8 | 27.9 | – | 0.22 | 16.6 | 45.4 | – | – | – | –
COc1ccccc1CN(C)CCCCCCn1c(=O)c2cc(OC)c(OC)cc2[s+]1[O-] (configuration not stated) | – | 0.8 | 38 | 28.7 | – | 0.33 | – | 12.2 | – | 23.8 | – | –
CCN(CCCCn1sc2cc(OC)c(OC)cc2c1=O)Cc1ccccc1OC | 0.49 | 4.99 | 21.1 | 36.4 | 19.4 | 0.3 | 9.6 | – | – | – | – | –
COc1cc2sn(CCCCCCN(C)Cc3ccccc3)c(=O)c2cc1OC | 1.74 | 0.35 | 4.3 | 23.1 | 13.2 | 0.29 | 23 | – | – | – | – | –
COc1cc2c(cc1OC)C(=O)C(CC1CCN(Cc3ccccc3)CC1)C2 (configuration not stated) [DONEPEZIL] | – | – | – | – | – | – | – | – | – | – | 21.4 | –
COc1ccccc1CN(C)CCCCCCN1C(=O)c2cc(OC)c(OC)cc2S1(=O)=O | – | 1.02 | 23.9 | < 5 | – | 0.16 | – | 29.2 | – | 28.1 | – | –
CCN(CCCn1sc2cc(OC)c(OC)cc2c1=O)Cc1ccc(N(C)C)cc1 | – | 12.9 | 13.4 | 9.6 | – | 0.58 | 11.3 | 40.1 | – | – | – | –
COc1ccccc1CN(C)CCCCCCn1sc2cc(OC)c(OC)cc2c1=O | 1.45 | 0.61 | 20.2 | 28.8 | 13.7 | 0.26 | 19.9 | – | – | – | – | –
COc1ccccc1CN(C)CCCn1sc2cc(OC)c(OC)cc2c1=O | – | 12 | 21.8 | 10.8 | – | 0.83 | 9.4 | 48.6 | – | – | – | –
COc1cc2s[nH]c(=O)c2cc1OC | – | 34.9 | 12.2 | 10.3 | – | 0.29 | 21 | 14 | – | – | – | –
COc1cc2sn(CCCCN(C)Cc3ccccc3)c(=O)c2cc1OC | 0.45 | 1.2 | 17.3 | 14.7 | 19.7 | 0.21 | 8.9 | – | – | – | – | –
CCN(CCCCCCN1C(=O)c2cc(OC)c(OC)cc2S1(=O)=O)Cc1ccccc1 | – | 13.1 | 6 | 35.7 | – | 0.2 | – | 38.9 | – | 30.2 | – | –
CCN(CCCCn1sc2cc(OC)c(OC)cc2c1=O)Cc1ccc(N(C)C)cc1 | 0.85 | 8.85 | 32.5 | 23.2 | 18.8 | 2.14 | 15.9 | – | – | – | – | –
CCN(CCCCCCn1sc2cc(OC)c(OC)cc2c1=O)Cc1ccc(N(C)C)cc1 | 0.57 | 6.5 | 33.4 | 22.7 | 12.4 | 1.92 | 7.1 | – | – | – | – | –
CCN(CCCCCCn1sc2cc(OC)c(OC)cc2c1=O)Cc1ccccc1 | 0.41 | 0.29 | 35.4 | 48.2 | 20.1 | 0.27 | 8.2 | – | 15.6 | – | – | Active
CCN(CCCn1sc2cc(OC)c(OC)cc2c1=O)Cc1ccccc1OC | – | 8.3 | 12.4 | 18.9 | – | 0.82 | 15.5 | 37 | – | – | – | –
CCN(CCCCCCn1c(=O)c2cc(OC)c(OC)cc2[s+]1[O-])Cc1ccccc1 (configuration not stated) | – | 0.38 | 29.2 | 8.1 | – | 0.23 | – | 14.6 | – | 21.5 | – | –
COc1cc2sn(CCCN(C)Cc3ccccc3)c(=O)c2cc1OC | – | 7.5 | 7.6 | 11.5 | – | 0.91 | 6.9 | 44.4 | – | – | – | –

— ChEMBL document CHEMBL4219111, “Multifunctional 5,6-dimethoxybenzo[d]isothiazol-3(2H)-one-N-alkylbenzylamine derivatives with acetylcholinesterase, monoamine oxidases and β-amyloid aggregation inhibitory activities as potential agents against Alzheimer's disease” (Bioorg Med Chem, 2018)
